Reference: article PMC2978626 (The Journal of Biological Chemistry, 2010)
Where no end group is shown, it is not given here.

Key:
[1] = molecular target: ^8F1^9F1 (module pair of fibronectin, Fn precursor residues 516–608) (Homo sapiens, UniProt P02751); assay: ITC, binding to ^8F1^9F1; settings: 10 mM NaH2PO4/K2HPO4, pH 7.4, 25 °C, FnZ peptide 2.97 mM, Fn domain 0.24 mM
Method in brief: (§1)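 Cell held GBD (proteolytic Fn fragment, dialysed into buffer) or ⁸F1⁹F1 (Pichia-expressed, Endo Hf-trimmed glycans). Syringe held uncapped synthetic test peptide at 10–20× the cell concentration. Both were degassed at 20 °C for 15 min. 2 μl preinjection, then 39 × 7 μl injections at 0.5 μl/s, 307 rpm, 360 s spacing. Averaged heats from a separate peptide-into-buffer run were subtracted; one-site binding fit.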

[2] = molecular target: GBD (gelatin-binding domain of fibronectin) (Homo sapiens, UniProt P02751); assay: ITC, binding to GBD
Method in brief: as §1

[3] = molecular target: gelatin-binding domain (GBD) of fibronectin, proteolytic fragment (human); assay: ITC
[4] = molecular target: recombinant fibronectin 100-kDa N-terminal fragment (human); assay: ITC
[5] = ITC, 10 mM NaH2PO4/K2HPO4, pH 7.4, 25 °C, FnZ peptide 0.11 mM, Fn domain 0.01 mM

Sequence of GBD (gelatin-binding domain of fibronectin) (P02751 308-608 limits assumed): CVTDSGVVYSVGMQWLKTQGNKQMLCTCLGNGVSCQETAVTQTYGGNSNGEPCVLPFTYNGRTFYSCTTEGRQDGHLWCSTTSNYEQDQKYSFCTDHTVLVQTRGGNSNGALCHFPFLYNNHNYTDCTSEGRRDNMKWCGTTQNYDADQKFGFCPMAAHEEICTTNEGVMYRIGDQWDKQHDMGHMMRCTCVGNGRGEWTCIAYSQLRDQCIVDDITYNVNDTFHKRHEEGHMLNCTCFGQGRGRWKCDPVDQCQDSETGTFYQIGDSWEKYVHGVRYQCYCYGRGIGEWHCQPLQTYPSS
Sequence of ^8F1^9F1 (module pair of fibronectin, Fn precursor residues 516–608) (P02751 516-608): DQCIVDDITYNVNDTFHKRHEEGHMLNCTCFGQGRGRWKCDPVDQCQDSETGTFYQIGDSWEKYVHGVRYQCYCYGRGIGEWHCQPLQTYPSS

Molecule: RNPHLMGIGGGLAGESGETTPK [FnZ peptide]
- ΔH [1]: -29.8 kcal/mol
- ΔS [1]: −77.2 cal/mol K^−1
- Kd [2]: 540 ± 40 nM
- ΔH [2, 5]: -17.7 kcal/mol
- ΔS [2, 5]: −30.8 cal/mol K^−1

Molecule: H-RNPHLMGIGGGLAGESGETTPK-OH [FnZ synthetic peptide, residues 370-391]
- Kd [3]: 540 nM
- dH [3]: -17.7 kcal/mol

B1: FnZ(370-428), recombinant fragment of the fibronectin-binding protein FnZ from S. zooepidemicus (domain or fragment)
chain: GPLGSRNPHLMGIGGGLAGESGETTPKPGQTGGQGPVIETTEDTQKGMSGQSGGTIESENTKKP
- Kd [4]: 0.8 nM
- dH [4]: -54.6 kcal/mol
- stoichiometry N [4]: 1.06
